From ChEMBL document CHEMBL4706553, “Discovery of potent small molecule PROTACs targeting mutant EGFR” (Eur J Med Chem, 2020)
Activity calls are given as the source filed them.

Columns and labels:
[1] = test system: HepG2; test: Antiproliferative activity against human HepG2 cells expressing VEGFR2 assessed as cell growth inhibition measured after 72 hrs by MTT assay; assay type: functional, cell-based; settings: HepG2, 72 h
Method in brief: (§1)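 Cells were seeded at 3000–8000/well and allowed 24 h, then exposed to serial compound concentrations for 72 h. MTT (5 mg/mL stock in PBS) was added for 4 h, supernatant removed and DMSO added. IC50, defined as 50% growth inhibition, was derived by nonlinear regression (log inhibitor vs response).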

[2] = test system: NCI-H1975; test: Antiproliferative activity against human H1975 cells expressing EGFR L858R/T790M mutant assessed as cell growth inhibition measured after 72 hrs by MTT assay; assay type: functional, cell-based; settings: NCI-H1975, 72 h
Method in brief: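 MTT assay on H1975 cells grown in RPMI-1640 with 10% heat-inactivated FBS and 1% penicillin-streptomycin at 37 °C and 5% CO₂. Cells were seeded at 3000–8000 per well and left 24 h, then exposed to a concentration series for 72 h. MTT (5 mg/mL stock in PBS) was added for 4 h, supernatant removed and formazan dissolved in DMSO. IC50 was fitted by nonlinear regression (log inhibitor vs response).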

[3] = target: T1, von Hippel-Lindau disease tumor suppressor/Epidermal growth factor receptor (Homo sapiens, UniProt P00533+P40337); test: Protac activity at VHL/EGFR del19 mutant in human HCC827 cells assessed as induction of EGFR degradation measured after 48 hrs by Western blot analysis; assay type: cell-based
Method in brief: (§2)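 HCC827 cells seeded at 0.5–1 × 10⁶ per well, then treated at the stated concentrations for 48 h. EGFR by Western blot; n = 3. DC₅₀ (concentration giving 50% EGFR loss) by nonlinear regression, log(inhibitor) vs response.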

[4] = test system: von Hippel-Lindau disease tumor suppressor/Epidermal growth factor receptor (Homo sapiens), P00533+P40337 [UNDEFINED MUTATION]; test: Protac activity at VHL/EGFR del19 mutant in human HCC827 cells assessed as induction of EGFR degradation at 33 nM incubated for 24 hrs measured following drug wash-out for 24 hrs by Western blot analysis; assay type: cell-based
Method in brief: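 HCC827 cells (RPMI-1640, 10% heat-inactivated FBS, 1% sodium pyruvate, 1% glutamine, 37 °C, 5% CO₂) treated at 33 nM for 24 h. Medium then replaced with compound-free medium, and protein harvested at the stated times. EGFR read by Western blot; n = 2.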

[5] = test system: von Hippel-Lindau disease tumor suppressor/Epidermal growth factor receptor (Homo sapiens), P00533+P40337 [UNDEFINED MUTATION]; test: Protac activity at VHL/EGFR del19 mutant in human HCC827 cells assessed as induction of EGFR degradation at 33 nM by Western blot analysis; assay type: cell-based; settings: time 12-72 hrs, TDE = time-dependent effect
Method in brief: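 Time course in HCC827 cells at 33 nM, with protein harvested at each stated time point. EGFR^del19 detected by Western blot.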

[6] = target: von Hippel-Lindau disease tumor suppressor/Epidermal growth factor receptor (Homo sapiens, UniProt P00533+P40337, T790M/L858R); test: Protac activity at VHL/EGFR L858R/T790M mutant in human H1975 cells assessed as induction of degradation of EGFR incubated for 48 hrs by Western blot analysis; assay type: cell-based; settings: nci-h1975
Method in brief: (§3)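 H1975 cells exposed to the stated concentrations for 48 h. EGFR by Western blot; n = 3. DC₅₀ by nonlinear regression, log(inhibitor) vs response.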

[7] = test system: von Hippel-Lindau disease tumor suppressor/Epidermal growth factor receptor (Homo sapiens), P00533+P40337 [UNDEFINED MUTATION]; test: Protac activity at VHL/EGFR del19 mutant in human HCC827 cells assessed as induction of EGFR degradation at 333 nM measured after 24 hrs by Western blot analysis; assay type: cell-based
Method in brief: (§4)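 HCC827 cells seeded at 0.5–1 × 10⁶ per well, grown 24 h, then treated at the stated concentrations for 24 h. EGFR^del19 level by Western blot with anti-EGFR antibody and β-actin loading control.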

[8] = test system: A-431; test: Antiproliferative activity against human A431 cells expressing wild type EGFR assessed as cell growth inhibition measured after 72 hrs by MTT assay; assay type: functional, cell-based; settings: A-431, 72 h; method in brief: as §1
[9] = test system: von Hippel-Lindau disease tumor suppressor/Epidermal growth factor receptor (Homo sapiens), P00533+P40337 [UNDEFINED MUTATION]; test: Protac activity at VHL/EGFR del19 mutant in human HCC827 cells assessed as maximal induction of EGFR degradation at 33 nM measured after 48 hrs by Western blot analysis; assay type: cell-based; method in brief: as §2
[10] = test system: HCC827; test: Antiproliferative activity against human HCC827 cells expressing EGFR del19 mutant assessed as cell growth inhibition measured after 72 hrs by MTT assay; assay type: functional, cell-based; settings: HCC827, 72 h
Method in brief: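 HCC827 cells were kept in RPMI-1640 with 10% heat-inactivated FBS, 1% sodium pyruvate, 1% glutamine and 1% penicillin-streptomycin at 37 °C and 5% CO₂, seeded at 3000–8000/well and rested 24 h. Compounds were applied as a concentration series for 72 h. MTT (5 mg/mL stock in PBS) was given for 4 h, then medium was removed and DMSO added. IC50 came from nonlinear regression (log inhibitor vs response).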

[11] = test system: von Hippel-Lindau disease tumor suppressor/Epidermal growth factor receptor (Homo sapiens), P00533+P40337 [L858R,T790M]; test: Protac activity at VHL/EGFR L858R/T790M mutant in human H1975 cells assessed as induction of degradation of EGFR at 333 nM incubated for 48 hrs measured after compound wash-out for 48 hrs by Western blot analysis; assay type: cell-based; settings: NCI-H1975
Method in brief: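 H1975 cells (RPMI-1640, 10% heat-inactivated FBS) exposed to 333 nM for 48 h. Medium then replaced with compound-free medium, and lysates collected at the stated times. EGFR read by Western blot; n = 2.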

[12] = test system: von Hippel-Lindau disease tumor suppressor/Epidermal growth factor receptor (Homo sapiens), P00533+P40337 [UNDEFINED MUTATION]; test: Protac activity at VHL/EGFR del19 mutant in human HCC827 cells assessed as induction of EGFR degradation at 33 nM measured after 24 hrs by Western blot analysis; assay type: cell-based; method in brief: as §4
[13] = test system: von Hippel-Lindau disease tumor suppressor/Epidermal growth factor receptor (Homo sapiens), P00533+P40337 [L858R,T790M]; test: Protac activity at VHL/EGFR L858R/T790M mutant in human H1975 cells assessed as maximal induction of degradation of EGFR incubated for 48 hrs by Western blot analysis relative to control; assay type: cell-based; settings: NCI-H1975; method in brief: as §3
[14] = test system: von Hippel-Lindau disease tumor suppressor/Epidermal growth factor receptor (Homo sapiens), P00533+P40337 [UNDEFINED MUTATION]; test: Protac activity at VHL/EGFR del19 mutant in human HCC827 cells assessed as induction of EGFR degradation at 33 to 333 nM measured after 24 hrs by Western blot analysis; assay type: cell-based; settings: dose 33-333 nM; method in brief: as §4
[15] = test system: Protein cereblon/Epidermal growth factor receptor (Homo sapiens), P00533+Q96SW2 [UNDEFINED MUTATION]; test: Protac activity at CRBN/EGFR del19 mutant in human HCC827 cells assessed as induction of EGFR degradation at 33 nM measured after 24 hrs by Western blot analysis; assay type: cell-based; method in brief: as §4
[16] = test system: Protein cereblon/Epidermal growth factor receptor (Homo sapiens), P00533+Q96SW2 [UNDEFINED MUTATION]; test: Protac activity at CRBN/EGFR del19 mutant in human HCC827 cells assessed as induction of EGFR degradation at 333 nM measured after 24 hrs by Western blot analysis; assay type: cell-based; method in brief: as §4
[17] = target: T1, von Hippel-Lindau disease tumor suppressor/Epidermal growth factor receptor; test: Protac activity at VHL/EGFR del19 mutant in human HCC827 cells assessed as induction of EGFR degradation measured after 24 hrs by Western blot analysis; assay type: cell-based; method in brief: as §4

Structure (SMILES)	IC50 [1] [nM]	IC50 [2] [nM]	IC50 [8] [nM]	IC50 [10] [nM]	Activity [15]	Activity [16]	other results
Cc1ncsc1-c1ccc(CNC(=O)[C@@H]2C[C@@H](O)CN2C(=O)[C@@H](NC(=O)CCCCCCCN2CCN(c3ccc(Nc4ncc5nc(Nc6ccccc6)n(C6CCCC6)c5n4)cc3)CC2)C(C)(C)C)cc1	> 5000	970	330	0.76			DC50 [3]: 3.54 nM; Activity [4]: Active; Activity [5]: Tde; DC50 [6]: 151 nM; Activity [7]: inactive; Emax [9]: 74.8%; Activity [11]: Active; Activity [12]: Active; Emax [13]: 80.3%
Cc1ncsc1-c1ccc(CNC(=O)[C@@H]2C[C@@H](O)CN2C(=O)[C@@H](NCCOCCOCCOCCOCCN2CCN(c3ccc(Nc4ncc5nc(Nc6ccccc6)n(C6CCCC6)c5n4)cc3)CC2)C(C)(C)C)cc1	> 5000	2890		62			Activity [14]: inactive
O=C1CCC(N2Cc3c(NC(=O)CCCCCCN4CCN(c5ccc(Nc6ncc7nc(Nc8ccccc8)n(C8CCCC8)c7n6)cc5)CC4)cccc3C2=O)C(=O)N1 (stereo not drawn)	> 5000	9300	220	1.41	Active	inactive	
COc1cc2ncnc(Nc3ccc(F)c(Cl)c3)c2cc1OCCCCCOCCOCCC(=O)N[C@H](C(=O)N1C[C@H](O)C[C@H]1C(=O)NCc1ccc(-c2scnc2C)cc1)C(C)(C)C							DC50 [17]: 11.7 nM
C=CC(=O)Nc1cc(Nc2nccc(-c3cn(C)c4ccccc34)n2)c(OC)cc1N(C)CCN(C)C [OSIMERTINIB]		[…]	[…]	0.97			
CN(CCOCCOCCN1CCN(c2ccc(Nc3ncc4nc(Nc5ccccc5)n(C5CCCC5)c4n3)cc2)CC1)CC(=O)Nc1cccc2c1CN(C1CCC(=O)NC1=O)C2=O (stereo not drawn)	> 5000	1210	2670	1.39	Active	inactive	
